Compound activity (PubChem BioAssay)
STAT1 act: increases IFN-gamma driven STAT1 reporter signal; NIH 3T3 STAT1-luciferase reporter, luminescence; 100% = IFN-gamma alone, no compound; activation (% of control), % at 5.5 µM; actives 2.6% (n = 200,000);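 active = activation above the screen-wide mean activation plus 3 SD, cut at about 130% in these data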;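 note: raw ratio to IFN-gamma control signal so 100% means no change and 0% no light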
APP 5'UTR act: activates APP 5'UTR luciferase reporter; actives 1% (n = 190,000); activation, % at 2 µM; SH-SY5Y APP 5'UTR luciferase reporter, luminescence; zero percent = DMSO vehicle wells; AID 1276;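 active = activation above a set limit, based on mean plus 3 SD of controls, cut at about 140% in these data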
STAT3 act: STAT3 signaling activation; activation (% of control), % at 5.6 µM; U3A cells, IL-6 STAT3-luciferase reporter, luminescence; 100% = signal with IL-6 EC80 alone; actives 0.91% (n = 190,000);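 active = activation above the screen-wide mean of compound activation plus 3 SD, cut at about 130% in these data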;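 note: 0% = background luminescence of wells with medium and substrate only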
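Test system: Human STAT1-deficient U3A cells with stable STAT3-luciferase reporter | Also added: Interleukin-6, 33 ng/mL | Timing: Compound pre-incubation 1 h before IL-6, then 6 h stimulation at 37 °C | Technique: Luciferase reporter luminescence | Read-out: Percent of IL-6-only median luminescence | Benchmarks: IL-6-only wells as 100% reference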
NF-kB expr up: NF-kB expression increase, human neuronal cells; NF-kB reporter expression; hits give high values; actives 1.6% (n = 190,000); fold change at 12.5 µM; in the data active = fold change above about 3.3
STAT1 blocker: STAT1 signaling inhibition; NIH 3T3 STAT1-luciferase reporter, IFN-gamma, luminescence; inhibition, % at 5.5 µM; actives 0.35% (n = 200,000);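 active = inhibition above a set limit, the mean inhibition across all tested compounds plus 3 SD, cut at about 34% in these data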;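 note: 0% = IFN-gamma with DMSO and 100% = IFN-gamma with 300 µM nifuroxazide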
STAT3 inh: inhibitors of IL-6 induced STAT3 signaling; U3A cells, IL-6 STAT3-luciferase reporter, luminescence; host cell line lacks STAT1; inhibition, % at 5.5 µM; actives 0.89% (n = 190,000);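 active = inhibition above the mean inhibition across all screened compounds plus 3 SD, cut at about 44% in these data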;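 note: 0% = DMSO only wells and 100% = 100 µM nifuroxazide control wells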
* = called active by the depositor. The list is not random: actives were taken first. Their share in the collection is about 4.9%.

What do the screens show for `Cc1cc2ncc(S(=O)(=O)c3ccccc3)c(N)n2n1`?
STAT1 act: 101; APP 5'UTR act: -21; STAT3 act: 99; NF-kB expr up: 1.1; STAT1 blocker: -2; STAT3 inh: 8

Results for c1ccc(-c2csc(NC3=NCCCCC3)n2)cc1 ?
STAT1 act: 122; APP 5'UTR act: 42; STAT3 act: 104; NF-kB expr up: 1.6; STAT1 blocker: -24; STAT3 inh: -10

How did Cc1ccc(NC(=O)c2cc(-c3cccs3)on2)cc1C do in these assays?
STAT1 act: 146*; APP 5'UTR act: 5; STAT3 act: 100; NF-kB expr up: 2.2; STAT1 blocker: -52; STAT3 inh: 9

Results for COc1ccc(/C=N/NC(=O)c2cccc(NC(C)=O)c2)c(OC)c1 ?
STAT1 act: 103; APP 5'UTR act: -10; STAT3 act: 103; NF-kB expr up: 0.87; STAT1 blocker: -4; STAT3 inh: 9

What do the screens show for `C=CCSc1nc2ccccc2n1C(=O)/C=C/c1cc(OC)c(OC)c(OC)c1`?
STAT1 act: 145*; APP 5'UTR act: -58; STAT3 act: 91; NF-kB expr up: 0.7; STAT1 blocker: -49; STAT3 inh: 15

Results for CCNc1ccc(C2(O)C(=O)c3ccccc3C2=O)cc1 ?
STAT1 act: 87; APP 5'UTR act: -3; STAT3 act: 93; NF-kB expr up: 1.3; STAT1 blocker: 14; STAT3 inh: 10

What do the screens show for `O=C(Nc1ccc2c(c1)OCO2)C1CCCN(c2nc3ccccc3s2)C1` (stereo not drawn)?
STAT1 act: 129*; APP 5'UTR act: 9; STAT3 act: 98; NF-kB expr up: 1.2; STAT1 blocker: -31; STAT3 inh: 5

Results for N/C(=N\OC(=O)c1ccc(Cl)cc1Cl)c1cccnc1 ?
STAT1 act: 129*; APP 5'UTR act: 131; STAT3 act: 87; NF-kB expr up: 6.3*; STAT1 blocker: -33; STAT3 inh: 19

Results for Cc1ccc2c(c1)CCCN2C(=O)c1ccncc1 ?
STAT1 act: 102; APP 5'UTR act: 3; STAT3 act: 104; NF-kB expr up: 1.3; STAT1 blocker: -3; STAT3 inh: -4

Results for Cc1ccc(SCC(=O)Nc2nccs2)cc1 ?
STAT1 act: 99; APP 5'UTR act: 27; STAT3 act: 105; NF-kB expr up: 1.8; STAT1 blocker: -2; STAT3 inh: -2

What do the screens show for `CN1CCN(C(=S)C(=O)Nc2ccc(Br)cc2)CC1`?
STAT1 act: 100; APP 5'UTR act: 31; STAT3 act: 86; NF-kB expr up: 1.3; STAT1 blocker: -2; STAT3 inh: 19

How did Cc1ccc(N/C=C/C(=O)c2ccc(C)cc2)cc1 do in these assays?
STAT1 act: 144*; APP 5'UTR act: 91; STAT3 act: 81; NF-kB expr up: 5.2*; STAT1 blocker: -48; STAT3 inh: 28

Results for Cc1nn(C)c(C)c1/C=C/C(=O)c1cccs1 ?
STAT1 act: 115; APP 5'UTR act: 13; STAT3 act: 96; NF-kB expr up: 2.2; STAT1 blocker: -16; STAT3 inh: 8

How did CCc1nnc(NC(=O)C2CCCN(c3nc4ccccc4s3)C2)s1 (stereo not drawn) do in these assays?
STAT1 act: 106; APP 5'UTR act: 3; STAT3 act: 94; NF-kB expr up: 1.4; STAT1 blocker: -7; STAT3 inh: 8

Results for CCC(C)(C)NC(=O)/C=C/c1cccs1 ?
STAT1 act: 107; APP 5'UTR act: -4; STAT3 act: 105; NF-kB expr up: 1.1; STAT1 blocker: -8; STAT3 inh: -10

Results for Cc1ccc(-n2nc3cc(C)c(N)cc3n2)cc1 ?
STAT1 act: 107; APP 5'UTR act: 120; STAT3 act: 78; NF-kB expr up: 3.9*; STAT1 blocker: -7; STAT3 inh: 28

How did C=CCNc1nc(-c2sc(NC(=O)CC)nc2C)cs1 do in these assays?
STAT1 act: 125; APP 5'UTR act: 7; STAT3 act: 135*; NF-kB expr up: 0.92; STAT1 blocker: -28; STAT3 inh: -37

Results for O=C(CSc1nnc2ccccn12)c1ccc(Cl)cc1 ?
STAT1 act: 109; APP 5'UTR act: 42; STAT3 act: 100; NF-kB expr up: 2.1; STAT1 blocker: -12; STAT3 inh: 10

What do the screens show for `CCc1ccc(OCC(=O)N/N=C\c2ccco2)c([N+](=O)[O-])c1`?
STAT1 act: 114; APP 5'UTR act: 22; STAT3 act: 105; NF-kB expr up: 1.3; STAT1 blocker: -16; STAT3 inh: -3

What do the screens show for `CCOC(=O)N=Nc1c2ccccc2c2nc3no[nH]c3nc12`?
STAT1 act: 17; APP 5'UTR act: -94; STAT3 act: 46; NF-kB expr up: 0.09; STAT1 blocker: 89*; STAT3 inh: 68*

How did COc1cccc(C(=O)NCCC2=CCCCC2)c1 do in these assays?
STAT1 act: 122; APP 5'UTR act: 153*; STAT3 act: 96; NF-kB expr up: 3.3; STAT1 blocker: -24; STAT3 inh: 12

How did O=C1c2cc([N+](=O)[O-])cc3cc([N+](=O)[O-])cc(c23)C(=O)N1c1ccccn1 do in these assays?
STAT1 act: 73; APP 5'UTR act: 7; STAT3 act: 99; NF-kB expr up: 0.86; STAT1 blocker: 30; STAT3 inh: 4

Results for COc1ccc(NC(=O)c2ccc(-c3ccccc3Cl)o2)cc1 ?
STAT1 act: 130*; APP 5'UTR act: 49; STAT3 act: 104; NF-kB expr up: 2.2; STAT1 blocker: -33; STAT3 inh: -7

Results for Cc1cc(C)cc(N=Cc2c(O)c3ccccc3oc2=O)c1 ?
STAT1 act: 107; APP 5'UTR act: 1; STAT3 act: 97; NF-kB expr up: 1.3; STAT1 blocker: -10; STAT3 inh: 7

Results for O=c1[nH]c(SCc2ccccc2F)nc2ccccc12 ?
STAT1 act: 105; APP 5'UTR act: -2; STAT3 act: 97; NF-kB expr up: 1.2; STAT1 blocker: -7; STAT3 inh: 8

What do the screens show for `NC(=O)CSc1nc(C2CC2)nc2sc3c(c12)CCCC3`?
STAT1 act: 150*; APP 5'UTR act: 140*; STAT3 act: 114; NF-kB expr up: 3.8*; STAT1 blocker: -56; STAT3 inh: -13

Results for Nc1nnc(SCC(=O)OCC(=O)c2ccccc2Br)s1 ?
STAT1 act: 96; APP 5'UTR act: -1; STAT3 act: 94; NF-kB expr up: 1.1; STAT1 blocker: 4; STAT3 inh: 11

What do the screens show for `CCOc1ccc(-c2nc(CCl)cs2)cc1`?
STAT1 act: 116; APP 5'UTR act: 48; STAT3 act: 96; NF-kB expr up: 3.8*; STAT1 blocker: -17; STAT3 inh: 6
